Source: PubChem (SRMLSC)
Many of the other results were omitted from the sample, so hits are more common in it than they were.
PostGolgi ctrl: growth inhibition of yeast control strain, primary screen, counter-screen for post-Golgi transport modulator project. efflux-deficient yeast background strain, growth absorbance A615, 16 h. inhibition, % at 10 µM. 98,000 tested, 5% active
Yeast growth inh: growth inhibitors of yeast BB579 in restrictive medium, primary screen, yeast lifespan-shortening project, S. cerevisiae; OD615, 48 h; inhibition, % at 10 µM; 140,000 tested, 0.51% active; AID 804, 2007;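 active = inhibition above a set limit, 3 SD over the mean compound inhibition, cut at about 44% in these data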
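System: Saccharomyces cerevisiae DeaD strain BB579, replicative lifespan model yeast | Buffer or medium: Restrictive glucose-based CSMM-D medium | Times: 4 h preincubation and 48 h exposure at 30 °C | Detection: OD615 turbidity measurement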
PostGolgi yeast: phenotypic screen on post-Golgi transport, primary screen; inhibition, % at 10 µM; post-Golgi transport phenotypic cell assay; 98,000 tested, 0.9% active;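 also: yeast cells grown in 1536-well plates; yeast grown about 18 h at 30C before absorbance read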
Yeast lifespan up: compounds extending yeast replicative lifespan, primary screen, S. cerevisiae, OD615; S. cerevisiae growth with nicotinamide; deaD strain in restrictive glucose medium; inhibition of the nicotinamide effect, % at 10 µM; 130,000 tested, 0.68% active;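 active = inhibition above a set limit, placed 3 SD over the median of all compounds, cut at about 26% in these data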
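Test system – modified budding yeast, DeaD strain · Compound – single dose 10 µM compound, 0.25% DMSO · Times – culture preincubation 4 h, compound exposure 48 h, both 30 °C · Detection – optical density (absorbance) at 615 nm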
A number is an active result; n = inactive; x = not tested or not shown. Rule as the data show it, unless noted: active = inhibition above about 30%; inactive = the rest.

SMILES	PostGolgi ctrl	Yeast growth inh	PostGolgi yeast	Yeast lifespan up
COC(=O)C/C=C/[C@@H](C)[C@@H](/C=N/OC[C@@H](C)[C@H](OCc1ccccc1)C(C)C)NS(=O)(=O)c1ccc(C)cc1	x	n	x	n
CCSc1oc(-c2ccco2)nc1S(=O)(=O)c1ccccc1	n	n	n	n
Nc1ccccc1S(=O)(=O)NC1=NCCCCC1	x	n	x	n
N#CC1=C(N)N(c2ccccc2Sc2ccccc2)C(=O)C1	35	n	n	n
O=C(Cc1c(O)c2ccccc2[nH]c1=O)N(Cc1ccccc1)Cc1ccccc1	n	n	36.2	n
O=C(Cc1ccc(Cl)cc1)Nc1ccc(N2CCN(C(=O)c3ccco3)CC2)cc1	43	n	n	n
CCNc1nc(NC(C)C)nc(Oc2ccc(/C=N/O)cc2)n1	n	n	n	n
CCOC(=O)c1c(C)[nH]c(C)c1C(=O)COC(=O)/C=C/c1ccc(Cl)cc1	x	n	x	n
CON1C(=O)C(=O)N(OC)C2CCCCC21 (centres undefined)	n	n	n	n
CCCOc1ccccc1N/C(=N/c1nc(C)cc(C)n1)NC(=O)COc1ccc(OC)cc1	n	n	40	n
O=C(c1ccco1)N1c2ccccc2Sc2ccccc21	32	n	n	n
Cc1ccc(SC(C)C(=O)Nc2cccnc2)cc1 (centres undefined)	n	n	n	n
O=C(COc1ccccc1)Nc1cccc(-c2nc3ccccc3[nH]2)c1	x	n	x	n
Cc1ccccc1N1C(=O)C(Cl)=C(N2CCN(c3ccccc3)CC2)C1=O	38	n	n	n
N#Cc1c(N2CCCCC2)nc(N)c2c(N)nc3c(c12)CC(c1ccccc1)O3 (centres undefined)	53.1	n	n	n
CCCCCCCC(=O)NC(Nc1ccc(S(N)(=O)=O)cc1)C(Cl)(Cl)Cl (centres undefined)	n	n	n	n
COc1ccc(C2C(=O)c3ccccc3C2=O)c(OC)c1	n	n	n	n
Cc1cccc(NC(=S)N/N=C/c2ccc([N+](=O)[O-])s2)c1	96	n	44	n
Cc1nn(-c2ccccc2)c(N2CCCC2)c1/C=N/NC(=O)c1ccccc1O	x	n	x	n
Fc1ccc2c(c1)C(c1ccncc1)=NNC(c1cccnc1)=N2	n	n	n	n
Cc1cc(C)c(S(=O)(=O)N2CCCCC2)c(C)c1N(C)S(=O)(=O)c1ccccc1	n	n	n	n
COc1ccc(-c2cc(C(F)(F)F)nc(-n3cc(Cl)cn3)n2)cc1	41.0	n	n	n
Cc1cc(C)n2c(Nc3ccc4c(c3)OCCO4)c(-c3ccccc3)nc2n1	44	n	n	n
Cc1cccc(NC(=O)CCNC(=O)c2ccco2)c1	x	n	x	n
O=c1c(Cl)c(Nc2cccc(Cl)c2)cnn1-c1nc2ccccc2s1	x	n	x	n
SMILES	PostGolgi ctrl	Yeast growth inh	PostGolgi yeast	Yeast lifespan up
CCOC(=O)c1cnc(-n2nc(C)cc2C)nc1NC(C)c1ccccc1 (centres undefined)	44	n	n	n
CCCCN(CC)c1nc(N)c(C#N)c(CC#N)c1C#N	n	n	n	n
CCCNc1ccc(S(=O)(=O)N(CC)CC)cn1	x	n	x	n
Oc1c(Cl)cc(Cl)cc1CNc1ccc(Br)cn1	n	n	n	n
CC12CCC(C(=O)Nc3cc(Cl)ccc3Cl)(C(Br)C1=O)C2(C)C (centres undefined)	x	n	x	n
Cn1c(SCC(=O)Nc2ccccc2)nc(O)cc1=O	n	62	n	n
O=C1CSC(=S)N1c1cccnc1	n	44	n	n
C=CCSc1nnc(-c2nnc(SCC=C)n2-c2ccccc2)n1-c1ccccc1	33	n	n	n
COC(=O)c1c(NC(=O)COC(=O)CNC(=O)C2CCCCC2)sc(C)c1C	x	n	x	n
COc1ccccc1Cn1c(=O)c2ccccc2n2c(Sc3ncnc4sccc34)nnc12	41.6	n	n	n
CCCCn1c(/N=C/c2c[nH]c3ccccc23)nc2ccccc21	n	44	n	n
CCOC(=O)/C(=N\Nc1cccc(C(F)(F)F)c1)N(CCOC)CCOC	n	54	n	n
CCCOc1ccc(C(=O)NCC(c2ccco2)N(C)C)cc1 (centres undefined)	x	n	x	n
C=CCSc1nnc2c(n1)OC(c1cccnc1)Nc1ccccc1-2 (centres undefined)	n	n	n	n
O=C(c1ccco1)N1CCN(C(=O)N2c3ccccc3Sc3ccccc32)CC1	44	n	n	n
Cc1ccc(C)n1N1C(=O)/C(=C\c2ccc(Cl)cc2)SC1=S	38.7	n	39.8	n
COC(=O)c1cc(Cl)c(NC(=O)c2ccc(F)cc2)cc1OC	x	n	x	n
O=C(OCCN1CCN(c2ncc(C(F)(F)F)cc2Cl)CC1)c1ccc(Cl)cc1	31	n	n	n
O=C(CSc1nc2ccccc2c(=O)n1C1CC1)NCc1ccccc1	36	n	n	n
Cc1ccc2c(c1)N(CC(=O)NC1CCCc3ccccc31)C(=O)CO2 (centres undefined)	34.3	n	n	n
CN1CCN(CC(=O)N2CCn3c4c(c5cc(C6CCCCC6)ccc53)CCCC42)CC1 (centres undefined)	86	100	53	n
Cc1cccc(-c2noc(CN(C(=O)c3ccc(Br)o3)C(C)C)n2)c1	33.2	n	n	n
CC1CC2(CCCCC2)Nc2c1ccc1ccccc21 (centres undefined)	x	n	x	x
CCc1ccc(C(=O)/C=C/c2ccc([N+](=O)[O-])o2)cc1	n	n	62.8	45.5
O=c1c2ccccc2nc(/C=C/c2ccc([N+](=O)[O-])cc2)n1CCCO	x	n	x	n
SMILES	PostGolgi ctrl	Yeast growth inh	PostGolgi yeast	Yeast lifespan up
CSc1nnc(CSCc2ccc(Cl)cc2Cl)n1-c1ccccc1	50.6	n	n	n
O=C(CCN1C(=O)S/C(=C\c2cccs2)C1=O)NC1=NCCS1	x	n	x	n
CC(=O)c1ccc(NC(=O)C(C)OC(=O)c2ccc(NS(=O)(=O)c3ccc(F)c(F)c3)cc2)cc1 (centres undefined)	x	n	x	n
Cc1ccc(S(=O)(=O)N(C)/N=C/C=C/c2ccccc2)cc1	x	n	x	n
CCOc1ccc(C(=O)Nc2ccccc2N2CCCC2)cc1	n	n	n	n
O=C(NC12CC3CC(CC(C3)C1)C2)N1CCN(c2nc(-c3ccccc3)cs2)CC1	42	n	n	n
O=C(CSc1ccccc1)Nc1ccc(-c2nc3ccccc3[nH]2)cc1	x	n	x	n
